# Laboratory results taken from ChEMBL document CHEMBL1124728, “Small peptide inhibitors of smooth muscle myosin light chain kinase” (J Med Chem, 1990).
# Non-standard residues stand in square brackets, D forms with d. Residues, ends and D or L forms follow the SMILES beside them. ξ: configuration not given here. *: point of attachment. Tyr(3,5-I2) = N[C@@H](Cc1cc(I)c(O)c(I)c1)C(=O)O; Bip = N[C@@H](Cc1ccc(-c2ccccc2)cc1)C(=O)O; Tyr(3-I) = N[C@@H](Cc1ccc(O)c(I)c1)C(=O)O; Dip = N[C@H](C(=O)O)C(c1ccccc1)c1ccccc1; 1Nal = N[C@@H](Cc1cccc2ccccc12)C(=O)O; 2Nal = N[C@@H](Cc1ccc2ccccc2c1)C(=O)O; Cha = N[C@@H](CC1CCCCC1)C(=O)O; OCH2CH2Ph = c1ccc(CCO*)cc1; ξαMeS = CC(N)(CO)C(=O)O; X3 = c1ccc(CCCCO*)cc1; NHBn = c1ccc(CN*)cc1; OBn = c1ccc(CO*)cc1; X2 = CCCCO*
# Biological target: T1, Myosin light chain kinase, smooth muscle (Gallus gallus, UniProt P11799)
# Test: Inhibition of native form of chicken MLCK (myosin light chain kinase)
# How it was run: (§1)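 Native calmodulin-dependent gizzard MLCK, over 95% homogeneous, with 200 nM calmodulin, 1 mM EGTA and about 200 μM excess free Ca2+. Started with ATP and stopped with HCl; phosphocellulose filter counting. Graphical IC50 from duplicates at four concentrations, or % inhibition at a single concentration.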
# T1 sequence (P11799 whole entry): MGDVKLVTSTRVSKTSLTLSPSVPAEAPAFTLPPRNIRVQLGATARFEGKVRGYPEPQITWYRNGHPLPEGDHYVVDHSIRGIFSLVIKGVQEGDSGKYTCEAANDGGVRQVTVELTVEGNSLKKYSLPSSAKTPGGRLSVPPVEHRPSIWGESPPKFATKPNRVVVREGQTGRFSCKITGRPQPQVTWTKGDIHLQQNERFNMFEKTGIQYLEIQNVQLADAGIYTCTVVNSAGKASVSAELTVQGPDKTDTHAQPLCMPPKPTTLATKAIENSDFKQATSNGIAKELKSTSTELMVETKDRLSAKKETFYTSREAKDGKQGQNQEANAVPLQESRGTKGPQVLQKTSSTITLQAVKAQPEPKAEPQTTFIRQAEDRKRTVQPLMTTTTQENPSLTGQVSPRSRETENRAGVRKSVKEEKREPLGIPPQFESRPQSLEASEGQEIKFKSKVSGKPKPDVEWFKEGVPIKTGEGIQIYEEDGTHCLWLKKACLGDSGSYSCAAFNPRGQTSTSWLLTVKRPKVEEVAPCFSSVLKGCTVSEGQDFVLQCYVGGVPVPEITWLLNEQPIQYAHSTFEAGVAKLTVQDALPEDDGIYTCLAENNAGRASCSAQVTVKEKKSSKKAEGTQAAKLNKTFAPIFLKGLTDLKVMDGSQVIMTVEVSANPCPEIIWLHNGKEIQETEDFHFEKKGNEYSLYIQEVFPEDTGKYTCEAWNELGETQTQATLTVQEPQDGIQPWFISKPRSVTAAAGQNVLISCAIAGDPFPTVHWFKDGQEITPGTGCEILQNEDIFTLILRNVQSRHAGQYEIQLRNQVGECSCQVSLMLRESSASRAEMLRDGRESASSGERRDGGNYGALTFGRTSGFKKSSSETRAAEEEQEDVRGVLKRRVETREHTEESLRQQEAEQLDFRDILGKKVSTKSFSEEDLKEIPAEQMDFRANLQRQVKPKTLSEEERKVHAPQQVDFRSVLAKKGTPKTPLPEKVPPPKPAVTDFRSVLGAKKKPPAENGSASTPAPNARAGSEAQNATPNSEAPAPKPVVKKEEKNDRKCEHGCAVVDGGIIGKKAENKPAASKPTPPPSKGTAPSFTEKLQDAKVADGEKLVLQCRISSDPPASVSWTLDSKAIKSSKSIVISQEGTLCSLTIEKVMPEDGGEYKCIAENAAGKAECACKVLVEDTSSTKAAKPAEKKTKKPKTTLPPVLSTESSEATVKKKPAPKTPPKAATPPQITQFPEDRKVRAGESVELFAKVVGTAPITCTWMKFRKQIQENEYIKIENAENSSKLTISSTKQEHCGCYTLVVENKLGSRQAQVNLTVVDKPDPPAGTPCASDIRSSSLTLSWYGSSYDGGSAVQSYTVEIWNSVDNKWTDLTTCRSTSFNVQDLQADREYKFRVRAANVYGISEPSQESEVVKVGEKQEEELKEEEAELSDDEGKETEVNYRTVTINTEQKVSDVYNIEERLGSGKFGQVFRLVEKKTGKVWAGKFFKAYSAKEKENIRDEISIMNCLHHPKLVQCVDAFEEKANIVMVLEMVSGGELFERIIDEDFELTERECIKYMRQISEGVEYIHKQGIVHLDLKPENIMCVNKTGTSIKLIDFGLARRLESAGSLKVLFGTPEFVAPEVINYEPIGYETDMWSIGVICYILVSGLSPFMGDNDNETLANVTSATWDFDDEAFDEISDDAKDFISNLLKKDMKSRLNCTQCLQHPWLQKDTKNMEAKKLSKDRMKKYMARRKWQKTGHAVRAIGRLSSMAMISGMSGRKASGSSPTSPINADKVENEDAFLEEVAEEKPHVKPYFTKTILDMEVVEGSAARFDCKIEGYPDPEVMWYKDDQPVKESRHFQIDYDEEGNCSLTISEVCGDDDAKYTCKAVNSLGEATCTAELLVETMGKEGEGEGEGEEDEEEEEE
row,Compound,IC50 [µM]
1,CC(C)[C@H](NC(=O)[C@H](CC(N)=O)NC(=O)[C@@H](N)CO)C(=O)N[C@@H](Cc1ccc(O)c(I)c1)C(=O)N[C@@H](C)C(=O)OCc1ccccc1 (H-SNV[Tyr(3-I)]A-OBn),1
2,CC(C)[C@H](NC(=O)CNC(=O)[C@@H](N)CO)C(=O)N[C@@H](Cc1ccccc1)C(=O)N[C@@H](C)C(=O)OCc1ccccc1 (H-SGVFA-OBn),450
3,CC(C)[C@@H](NC(=O)[C@@H](CC(N)=O)NC(=O)[C@H](N)CO)C(=O)N[C@H](Cc1ccccc1)C(=O)N[C@H](C)C(=O)OCc1ccccc1,12
4,CC(C)C[C@H](NC(=O)[C@H](CC(N)=O)NC(=O)[C@@H](N)CO)C(=O)N[C@@H](Cc1ccccc1)C(=O)N[C@@H](C)C(=O)OCc1ccccc1 (H-SNLFA-OBn),3
5,CSCC[C@H](NC(=O)[C@H](CC(N)=O)NC(=O)[C@@H](N)CO)C(=O)N[C@@H](Cc1ccccc1)C(=O)N[C@@H](C)C(=O)OCc1ccccc1 (H-SNMFA-OBn),30
6,CC(C)[C@H](NC(=O)[C@H](CC(N)=O)NC(=O)[C@@H](N)CO)C(=O)N[C@@H](Cc1ccccc1)C(=O)OCc1ccccc1 (H-SNVF-OBn),160
7,CC(C)[C@H](NC(=O)[C@H](CC(N)=O)NC(=O)[C@@H](N)CO)C(=O)N[C@@H](Cc1ccccc1)C(=O)N[C@@H](C)C(=O)NCc1ccccc1 (H-SNVFA-NHBn),15
8,CC(C)[C@H](NC(=O)[C@H](CC(N)=O)NC(=O)[C@@H](N)CO)C(=O)N[C@@H](Cc1ccc(O)cc1)C(=O)N[C@@H](C)C(=O)OCc1ccccc1 (H-SNVYA-OBn),45
9,CC(C)[C@H](NC(=O)[C@H](CC(N)=O)NC(=O)[C@@H](N)CO)C(=O)N[C@@H](CC1CCCCC1)C(=O)N[C@@H](C)C(=O)OCc1ccccc1 (H-SNV[Cha]A-OBn),12
10,CC(C)[C@H](NC(=O)[C@H](CC(N)=O)NC(=O)[C@H](N)CO)C(=O)N[C@@H](Cc1ccccc1)C(=O)N[C@@H](C)C(=O)OCc1ccccc1,5
11,CSCC[C@H](N)C(=O)N[C@@H](CC(N)=O)C(=O)N[C@H](C(=O)N[C@@H](Cc1ccccc1)C(=O)N[C@@H](C)C(=O)OCc1ccccc1)C(C)C (H-MNVFA-OBn),76
12,CC(C)[C@H](NC(=O)[C@H](CC(N)=O)NC(=O)[C@@H](N)CO)C(=O)N[C@@H](Cc1ccccc1)C(=O)N[C@@H](C)C(=O)OCCc1ccccc1 (H-SNVFA-OCH2CH2Ph),15
13,CC(C)[C@H](NC(=O)[C@H](CC(N)=O)NC(=O)[C@@H](N)CO)C(=O)N[C@@H](Cc1ccc(-c2ccccc2)cc1)C(=O)N[C@@H](C)C(=O)OCc1ccccc1 (H-SNV[Bip]A-OBn),1
14,CC(C)[C@H](NC(=O)[C@H](CC(N)=O)NC(=O)[C@@H](N)CO)C(=O)N[C@@H](Cc1cccc2ccccc12)C(=O)N[C@@H](C)C(=O)OCc1ccccc1 (H-SNV[1Nal]A-OBn),2
15,CC(C)[C@H](NC(=O)[C@H](CC(N)=O)NC(=O)[C@H](CO)NC(=O)[C@@H](NC(=O)[C@H](C)N)[C@@H](C)O)C(=O)N[C@@H](Cc1ccccc1)C(=O)N[C@@H](C)C(=O)OCc1ccccc1 (H-ATSNVFA-OBn),31
16,C[C@H](NC(=O)[C@H](Cc1ccccc1)NC(=O)[C@H](Cc1ccccc1)NC(=O)[C@H](CC(N)=O)NC(=O)[C@@H](N)CO)C(=O)OCc1ccccc1 (H-SNFFA-OBn),50
17,CC(C)[C@H](NC(=O)[C@H](CC(N)=O)NC(=O)C(C)(N)CO)C(=O)N[C@@H](Cc1ccccc1)C(=O)N[C@@H](C)C(=O)OCc1ccccc1 (stereo partly drawn) (H-[ξαMeS]NVFA-OBn),350
18,CC(C)[C@H](NC(=O)[C@H](CC(N)=O)NC(=O)[C@@H]1C[C@H](O)CN1)C(=O)N[C@@H](Cc1ccccc1)C(=O)N[C@@H](C)C(=O)OCc1ccccc1,56
19,CC(C)[C@H](NC(=O)[C@H](CC(N)=O)NC(=O)[C@@H](N)CO)C(=O)N[C@@H](Cc1ccc2ccccc2c1)C(=O)N[C@@H](C)C(=O)OCc1ccccc1 (H-SNV[2Nal]A-OBn),12
20,CC(C)[C@H](NC(=O)[C@H](CC(N)=O)NC(=O)[C@@H](N)CO)C(=O)N[C@@H](Cc1c[nH]c2ccccc12)C(=O)N[C@@H](C)C(=O)OCc1ccccc1 (H-SNVWA-OBn),6
21,CC(C)[C@H](NC(=O)[C@H](CC(N)=O)NC(=O)[C@@H](N)[C@@H](C)O)C(=O)N[C@@H](Cc1ccccc1)C(=O)N[C@@H](C)C(=O)OCc1ccccc1 (H-TNVFA-OBn),18
22,CC(C)[C@H](NC(=O)[C@H](CC(N)=O)NC(=O)[C@@H](N)CO)C(=O)N[C@@H](Cc1ccccc1)C(=O)N[C@@H](CO)C(=O)OCc1ccccc1 (H-SNVFS-OBn),43
23,CC(C)[C@H](NC(=O)[C@H](CC(N)=O)NC(=O)[C@@H](N)CO)C(=O)N[C@@H](Cc1ccccc1)C(=O)N[C@@H](C)C(=O)OCCCCc1ccccc1 (H-SNVFA-X3),19
24,CC(C)[C@H](NC(=O)[C@H](CC(N)=O)NC(=O)[C@@H](N)CS)C(=O)N[C@@H](Cc1ccccc1)C(=O)N[C@@H](C)C(=O)OCc1ccccc1 (H-CNVFA-OBn),8
25,"CC(C)[C@H](NC(=O)[C@H](CC(N)=O)NC(=O)[C@@H](N)CO)C(=O)N[C@@H](Cc1cc(I)c(O)c(I)c1)C(=O)N[C@@H](C)C(=O)OCc1ccccc1 (H-SNV[Tyr(3,5-I2)]A-OBn)",7
26,CC(C)[C@H](NC(=O)[C@H](CC(N)=O)NC(=O)[C@@H]1CCCN1)C(=O)N[C@@H](Cc1ccccc1)C(=O)N[C@@H](C)C(=O)OCc1ccccc1 (H-PNVFA-OBn),200
27,CC(C)[C@H](NC(=O)[C@H](CC(N)=O)NC(=O)[C@H](CO)NC(=O)[C@@H](NC(=O)[C@H](C)NC(=O)[C@@H](N)CCCNC(=N)N)[C@@H](C)O)C(=O)N[C@@H](Cc1ccccc1)C(=O)N[C@@H](C)C(=O)OCc1ccccc1 (H-RATSNVFA-OBn),38
28,CC(C)[C@H](NC(=O)[C@H](CC(N)=O)NC(=O)[C@H](CO)NC(=O)[C@@H](N)[C@@H](C)O)C(=O)N[C@@H](Cc1ccccc1)C(=O)N[C@@H](C)C(=O)OCc1ccccc1 (H-TSNVFA-OBn),15
29,CC(C)[C@H](NC(=O)[C@H](CC(N)=O)NC(=O)[C@@H](N)CO)C(=O)N[C@H](C(=O)N[C@@H](C)C(=O)OCc1ccccc1)C(c1ccccc1)c1ccccc1 (H-SNV[Dip]A-OBn),6

# Biological target: Myosin light chain kinase, smooth muscle (Gallus gallus) (UniProt P11799)
# Test: Inhibition of native form of myosin light chain kinase at from chicken gizzard 100 uM
# How it was run: as §1
# Myosin light chain kinase, smooth muscle (Gallus gallus), sequence (P11799 whole entry): as above
row,Compound,inhibition [%]
1,CC(C)[C@H](NC(=O)[C@H](CCC(N)=O)NC(=O)[C@@H](N)CO)C(=O)N[C@@H](Cc1ccccc1)C(=O)N[C@@H](C)C(=O)OCc1ccccc1 (H-SQVFA-OBn),32
2,CC(C)[C@H](NC(=O)[C@H](CC(N)=O)NC(=O)CN)C(=O)N[C@@H](Cc1ccccc1)C(=O)N[C@@H](C)C(=O)OCc1ccccc1 (H-GNVFA-OBn),37
3,CC(C)[C@H](NC(=O)[C@H](Cc1c[nH]cn1)NC(=O)[C@@H](N)CO)C(=O)N[C@@H](Cc1ccccc1)C(=O)N[C@@H](C)C(=O)OCc1ccccc1 (H-SHVFA-OBn),0
4,CC(C)[C@@H](NC(=O)[C@H](CC(N)=O)NC(=O)[C@@H](N)CO)C(=O)N[C@@H](Cc1ccccc1)C(=O)N[C@@H](C)C(=O)OCc1ccccc1,0

# Biological target: T1, Myosin light chain kinase, smooth muscle
# Test: Inhibition of calmodulin-independent form of myosin light chain kinase isolated from chicken gizzard.
# How it was run: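 Chicken gizzard MLCK made calmodulin-independent by limited trypsin digestion. It was started with ATP and stopped with HCl. Phosphate in substrate was counted on phosphocellulose filters. IC50 was read graphically from duplicates at four concentrations and reported as the mean, or as % inhibition at one concentration.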
row,Compound,IC50 [µM]
1,C[C@H](NC(=O)[C@H](Cc1ccccc1)NC(=O)[C@@H](NC(=O)[C@H](CC(N)=O)NC(=O)[C@@H](N)CO)[C@@H](C)O)C(=O)OCc1ccccc1 (H-SNTFA-OBn),190
2,CC(C)[C@H](NC(=O)[C@H](CC(N)=O)NC(=O)[C@@H](N)CO)C(=O)N[C@H](Cc1ccccc1)C(=O)N[C@@H](C)C(=O)OCc1ccccc1,75
3,CC(C)[C@H](NC(=O)[C@@H](NC(=O)[C@@H](N)CO)C(C)C)C(=O)N[C@@H](Cc1ccccc1)C(=O)N[C@@H](C)C(=O)OCc1ccccc1 (H-SVVFA-OBn),24
4,CC(C)[C@@H](CN[C@@H](Cc1ccccc1)C(=O)N[C@@H](C)C(=O)OCc1ccccc1)NC(=O)[C@H](CC(N)=O)NC(=O)[C@@H](N)CO,262
5,CC(C)[C@H](NC(=O)[C@H](CC(N)=O)NC(=O)[C@@H](N)CO)C(=O)N[C@H](/C=C/C=C/c1ccccc1)Cc1ccccc1,3.9
6,CC(C)[C@H](NC(=O)[C@H](CC(N)=O)NC(=O)[C@@H](N)CO)C(=O)N[C@@H](Cc1ccccc1)C(=O)N[C@@H](C)C(=O)NCc1ccccc1 (H-SNVFA-NHBn),16
7,CC(C)[C@@H](/C=C/[C@@H](Cc1ccccc1)C(=O)N[C@@H](C)C(=O)OCc1ccccc1)NC(=O)[C@H](CC(N)=O)NC(=O)[C@@H](N)CO,36
8,CC(C)[C@H](NC(=O)[C@H](CC(N)=O)NC(=O)[C@H](N)CO)C(=O)N[C@@H](Cc1ccccc1)C(=O)N[C@@H](C)C(=O)OCc1ccccc1,12
9,CC(C)[C@H](NC(=O)[C@H](C)NC(=O)[C@@H](N)CO)C(=O)N[C@@H](Cc1ccccc1)C(=O)N[C@@H](C)C(=O)OCc1ccccc1 (H-SAVFA-OBn),18
10,CC(C)[C@H](NC(=O)[C@H](CC(N)=O)NC(=O)[C@@H](N)CO)C(=O)N[C@@H](Cc1ccccc1)C(=O)N[C@@H](C)C(=O)OCCc1ccccc1 (H-SNVFA-OCH2CH2Ph),50
11,CC(C)[C@H](NC(=O)[C@H](CC(N)=O)NC(=O)[C@@H](N)CO)C(=O)N[C@@H](Cc1ccc(-c2ccccc2)cc1)C(=O)N[C@@H](C)C(=O)OCc1ccccc1 (H-SNV[Bip]A-OBn),5
12,CC(C)[C@H](NC(=O)[C@H](CC(N)=O)NC(=O)[C@@H](N)CO)C(=O)N[C@@H](Cc1cccc2ccccc12)C(=O)N[C@@H](C)C(=O)OCc1ccccc1 (H-SNV[1Nal]A-OBn),2
13,CC(C)[C@@H](NC(=O)[C@@H](CC(N)=O)NC(=O)[C@@H](N)CO)C(=O)N[C@@H](Cc1ccccc1)C(=O)N[C@@H](C)C(=O)OCc1ccccc1,186
14,CC(C)[C@H](NC(=O)[C@H](CC(N)=O)NC(=O)[C@@H](N)CO)C(=O)N[C@H](/C=C/[C@@H](C)COCc1ccccc1)Cc1ccccc1,23
15,CC(C)[C@H](NC(=O)[C@H](CC(N)=O)NC(=O)[C@@H](N)CO)C(=O)N[C@@H](Cc1ccccc1)C(=O)N[C@H](C)C(=O)OCc1ccccc1,64
16,CC(C)[C@H](/C=C/[C@H](CC(N)=O)NC(=O)[C@@H](N)CO)C(=O)N[C@@H](Cc1ccccc1)C(=O)N[C@@H](C)C(=O)NCc1ccccc1,278
17,CC(C)[C@H](NC(=O)[C@H](CC(N)=O)NC(=O)[C@@H](N)CO)C(=O)N[C@H](/C=C/C(CCCc1ccccc1)CCCc1ccccc1)Cc1ccccc1,0.6
18,CC(C)[C@H](NC(=O)[C@H](CC(N)=O)NC(=O)[C@@H](N)CO)C(=O)N[C@H](/C=C\[C@@H](C)COCc1ccccc1)Cc1ccccc1,17
19,CC(C)[C@H](NC(=O)[C@H](CC(N)=O)NC(=O)[C@@H](N)CO)C(=O)N[C@H](CCCCc1ccccc1)Cc1ccccc1,12
20,CCCCOC(=O)[C@H](C)NC(=O)[C@H](Cc1ccccc1)NC(=O)[C@@H](NC(=O)[C@H](CC(N)=O)NC(=O)[C@@H](N)CO)C(C)C (H-SNVFA-X2),185
